Source: ChEMBL document CHEMBL1773068, “Drug to genome to drug: discovery of new antiplasmodial compounds” (J Med Chem, 2011)
Calls of active or inactive are those of the source. No cut-off for these calls is given here.

Columns and labels:
MRC5 = experiment: Cytotoxicity against human MRC5 SV2 cells after 72 hrs; type: cell-based; conditions: MRC5, 72 h
In short: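 MRC-5 SV2 human fetal lung fibroblasts grown in MEM with L-glutamine, NaHCO3 and 5% FCS at 37 °C, 5% CO2. 10^4 cells/well seeded onto prediluted compounds, 72 h at 37 °C. Viability by resazurin added for 24 h, fluorescence at ex 530/em 590 nm. IC50 from duplicate determinations.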

Plasmodium falciparum [1] = experiment: Antiplasmodial activity against chloroquine-susceptible Plasmodium falciparum GHA strain infected in human erythrocytes after 72 hrs by spectrophotometry; type: functional, organism-based
In short: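 P. falciparum cultured in human A+ erythrocytes in RPMI-1640 with 10% human serum, 37 °C, low oxygen (3% O2, 4% CO2, 93% N2). Infected red cell suspension (1% parasitemia, 2% hematocrit) incubated with compounds 72 h, then frozen. Growth read by Malstat method: NBT/PES added, 2 h in dark, absorbance at 655 nm. IC50 from duplicate determinations.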

Plasmodium falciparum [2] = experiment: Inhibition of Plasmodium falciparum GHA strain PDE assessed as inhibition of cGMP hydrolysis at 20 uM after 6 hrs by time resolved fluorescence resonance energy transfer-based assay
In short: (§1)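 Parasite lysate (2 μL, ~400 000 parasites) incubated with cGMP (150 nM) and inhibitor at 20 μM (4% DMSO final) for 6 h at 37 °C. Buffer: 50 mM Tris-HCl pH 7.4, 6 mM MgCl2, 1 mM MnCl2, 4 mM DTT. Residual cGMP measured by competitive HTRF (d2-labelled cGMP vs anti-cGMP cryptate), 665/620 nm ratio after 1 h at room temperature. Duplicates, each read twice.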

Plasmodium falciparum [3] = experiment: Inhibition of Plasmodium falciparum GHA strain PDE assessed as inhibition of cAMP hydrolysis at 20 uM after 6 hrs by time resolved fluorescence resonance energy transfer-based assay
In short: as §1, with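 “cAMP” for “cGMP”, “anti-cAMP” for “anti-cGMP”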

IC50 (Plasmodium falciparum [1]; read-out: IC50)	inhibition (Plasmodium falciparum [2])	inhibition (Plasmodium falciparum [3])	IC50 (Plasmodium falciparum [1]; read-out: pIC50 (converted))	Compound	IC50 (MRC5)
> 64 µM				O=C1[C@H]2Cc3c([nH]c4ccccc34)[C@@H](c3ccc4c(c3)OCO4)N2C(=O)CN1c1ccsc1	> 64 µM
12 µM				O=C1[C@H]2Cc3c([nH]c4ccccc34)[C@@H](c3ccc4c(c3)OCO4)N2C(=O)CN1[C@@H]1CCNC1	> 64 µM
35 µM	Active	Active		CCCOc1ccccc1-c1nc2[nH]nnc2c(=O)[nH]1 [ZAPRINAST]	
> 64 µM				Cc1cccc(N2CC(=O)N3[C@H](c4ccc5c(c4)OCO5)c4[nH]c5ccccc5c4C[C@@H]3C2=O)c1	> 64 µM
7 µM				O=C1[C@H]2Cc3c([nH]c4ccccc34)[C@@H](c3ccc4c(c3)OCO4)N2C(=O)CN1c1ccc(N2CCNCC2)cc1	8 µM
4 µM				NCCCC[C@H]1NC(=O)[C@H]2Cc3c([nH]c4ccccc34)[C@@H](c3ccc4c(c3)OCO4)N2C1=O	> 64 µM
64 µM	Active	Active		OCCN(CCO)c1nc(N2CCCCC2)c2nc(N(CCO)CCO)nc(N3CCCCC3)c2n1 [DIPYRIDAMOLE]	
> 64 µM				CCCCN1CC(=O)N2[C@H](c3ccc4c(c3)OCO4)c3[nH]c4ccccc4c3C[C@@H]2C1=O	> 64 µM
60 µM				CC(C)(C)OC(=O)CC[C@@H]1NC(=O)[C@H]2Cc3c([nH]c4ccccc34)[C@@H](c3ccc4c(c3)OCO4)N2C1=O	> 64 µM
9 µM				Cn1c2c(c3ccccc31)C[C@@H]1C(=O)N([C@@H]3CCN(Cc4ccccc4)C3)CC(=O)N1[C@@H]2c1ccc2c(c1)OCO2	> 64 µM
> 64 µM				COc1ccc(N2CC(=O)N3[C@H](c4ccc5c(c4)OCO5)c4[nH]c5ccccc5c4C[C@@H]3C2=O)cc1	> 64 µM
22 µM				O=C1[C@H]2Cc3c([nH]c4ccccc34)[C@@H](c3ccc4c(c3)OCO4)N2C(=O)CN1c1cccnc1	> 64 µM
23 µM				CC(C)(C)OC(=O)N1CCN(Cc2cccc(N3CC(=O)N4[C@H](c5ccc6c(c5)OCO6)c5[nH]c6ccccc6c5C[C@@H]4C3=O)c2)CC1	> 64 µM
7 µM				O=C1[C@H]2Cc3c([nH]c4ccc(Br)cc34)[C@@H](c3ccc4c(c3)OCO4)N2C(=O)CN1[C@@H]1CCN(Cc2ccccc2)C1 (mixture of isomers)	10 µM
> 64 µM				O=C1[C@H]2Cc3c([nH]c4ccccc34)[C@@H](c3ccc4c(c3)OCO4)N2C(=O)CN1c1cccs1	> 64 µM
19 µM				O=C1[C@H]2Cc3c([nH]c4ccccc34)[C@@H](c3ccc4c(c3)OCO4)N2C(=O)CN1c1ccc(CN2CCOCC2)cc1	> 64 µM
> 64 µM				O=C1[C@H]2Cc3c([nH]c4ccccc34)[C@@H](c3ccc4c(c3)OCO4)N2C(=O)CN1c1ccc(C(F)(F)F)cc1	> 64 µM
22 µM				O=C1[C@H]2Cc3c([nH]c4ccccc34)[C@@H](c3ccc4c(c3)OCO4)N2C(=O)CN1CCN1CCOCC1	> 64 µM
0.5 µM	60%	Active	0.501 µM	O=C1[C@H]2Cc3c([nH]c4ccccc34)[C@@H](c3ccc4c(c3)OCO4)N2C(=O)CN1[C@@H]1CCN(Cc2ccccc2)C1	10 µM
> 64 µM				O=C1N[C@@H](COCc2ccccc2)C(=O)N2[C@H](c3ccc4c(c3)OCO4)c3[nH]c4ccccc4c3C[C@H]12	> 64 µM
16 µM				O=C1[C@H]2Cc3c([nH]c4ccccc34)[C@@H](c3ccc4c(c3)OCO4)N2C(=O)CN1CCc1ccc(O)cc1	> 64 µM
> 64 µM				CC(C)(C)OC(=O)N1CCN(c2ccc(N3CC(=O)N4[C@H](c5ccc6c(c5)OCO6)c5[nH]c6ccccc6c5C[C@@H]4C3=O)cc2)CC1	> 64 µM

IC50 (Plasmodium falciparum [1]; read-out: IC50)	inhibition (Plasmodium falciparum [2])	inhibition (Plasmodium falciparum [3])	IC50 (Plasmodium falciparum [1]; read-out: pIC50 (converted))	Compound	IC50 (MRC5)
0.97 µM				O=C1[C@H]2Cc3c([nH]c4ncccc34)[C@@H](c3ccc4c(c3)OCO4)N2C(=O)CN1[C@@H]1CCN(Cc2ccccc2)C1	22 µM
9 µM				O=C1[C@H]2Cc3c([nH]c4ccccc34)[C@@H](c3ccc4c(c3)OCO4)N2C(=O)CN1CCCn1ccnc1	> 64 µM
7 µM				CN(CCN1CC(=O)N2[C@H](c3ccc4c(c3)OCO4)c3[nH]c4ccccc4c3C[C@@H]2C1=O)Cc1ccccc1	> 64 µM
10 µM				O=C1[C@H]2Cc3c([nH]c4ccccc34)[C@@H](c3ccc4c(c3)OCO4)N2C(=O)CN1c1cccc(CN2CCNCC2)c1	8 µM
8 µM				CN(CCCN1CC(=O)N2[C@H](c3ccc4c(c3)OCO4)c3[nH]c4ccccc4c3C[C@@H]2C1=O)Cc1ccccc1	8 µM
> 64 µM				O=C1[C@H]2Cc3c([nH]c4ccccc34)[C@@H](c3ccc4c(c3)OCO4)N2C(=O)CN1c1cccc(Cl)c1	> 64 µM
50 µM				O=C1[C@H]2Cc3c([nH]c4ccccc34)[C@H](c3ccc4c(c3)OCO4)N2C(=O)CN1[C@@H]1CCN(Cc2ccccc2)C1	> 64 µM
60 µM				O=C1[C@H]2Cc3c([nH]c4ccccc34)[C@@H](c3ccc4c(c3)OCO4)N2C(=O)CN1c1ccc(Cl)cc1	> 64 µM
> 64 µM				O=C1[C@H]2Cc3c([nH]c4ccccc34)[C@@H](c3ccc4c(c3)OCO4)N2C(=O)CN1c1ccccc1	> 64 µM
4 µM				Cn1ccnc1CN1CCC(N2CC(=O)N3[C@H](c4ccc5c(c4)OCO5)c4[nH]c5ccccc5c4C[C@@H]3C2=O)CC1	62 µM
56 µM				O=C1[C@H]2Cc3c([nH]c4ccccc34)[C@@H](c3ccc4c(c3)OCO4)N2C(=O)CN1c1cncnc1	> 64 µM
1.26 µM				O=C1[C@H]2Cc3c([nH]c4cc(F)ccc34)[C@@H](c3ccc4c(c3)OCO4)N2C(=O)CN1[C@@H]1CCN(Cc2ccccc2)C1 (mixture of isomers)	16 µM
1.7 µM				O=C1[C@H]2Cc3c([nH]c4ccc(F)cc34)[C@@H](c3ccc4c(c3)OCO4)N2C(=O)CN1[C@@H]1CCN(Cc2ccccc2)C1 (mixture of isomers)	17.8 µM
9 µM				O=C1[C@H]2Cc3c([nH]c4ccccc34)[C@@H](c3ccc4c(c3)OCO4)N2C(=O)CN1Cc1ccc(N2CCOCC2)cc1	> 64 µM
10 µM				O=C1[C@H]2Cc3c([nH]c4ccccc34)[C@@H](c3ccc4c(c3)OCO4)N2C(=O)CN1[C@H]1CCN(Cc2ccccc2)C1	> 64 µM
32 µM				O=C1[C@H]2Cc3c([nH]c4ccccc34)[C@@H](c3ccc4c(c3)OCO4)N2C(=O)CN1C1CCNCC1	> 64 µM
1 µM	60%	Active		O=C1[C@H]2Cc3c([nH]c4ccccc34)[C@@H](c3ccc4c(c3)OCO4)N2C(=O)CN1C1CCN(Cc2ccccc2)CC1	7 µM
> 64 µM				CN1CC(=O)N2[C@H](c3ccc4c(c3)OCO4)c3[nH]c4ccccc4c3C[C@@H]2C1=O [TADALAFIL]	> 64 µM
25 µM				O=C1N[C@@H](Cc2c[nH]c3ccccc23)C(=O)N2[C@H](c3ccc4c(c3)OCO4)c3[nH]c4ccccc4c3C[C@H]12	35 µM
> 64 µM				O=C1NCC(=O)N2[C@H](c3ccc4c(c3)OCO4)c3[nH]c4ccccc4c3C[C@H]12 [NORTADALAFIL]	> 64 µM
> 64 µM				NN1CC(=O)N2[C@H](c3ccc4c(c3)OCO4)c3[nH]c4ccccc4c3C[C@@H]2C1=O	> 64 µM
> 64 µM				CCCCc1ccc(N2CC(=O)N3[C@H](c4ccc5c(c4)OCO5)c4[nH]c5ccccc5c4C[C@@H]3C2=O)cc1	> 64 µM
